Among the data in BindingDB's records for doi:10.1021/jm0500119 (Cnrs-University of Lille 2 Umr 8525, 2005) are Kd values, retold here.

The structures appear in SMILES notation.

This test deals with Peptidyl-prolyl cis-trans isomerase NIMA-interacting 1 (Homo sapiens, UniProt Q13526). The test is described as follows: Dissociation constant for human peptidyl-prolyl cis-trans isomerase NIMA-interacting 1. In short, it runs like this:
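15N-labeled Pin1 WW domain (His6-tagged, expressed in E. coli BL21(DE3)) in 25 mM deuterated Tris-HCl pH 6.8, 50 mM NaCl, 5 mM DTT, 2.5 mM EDTA, 10% D2O; 600 MHz 1H-15N HSQC at 293 K. 50 μM protein titrated with ligand 0.025–1 mM final; chemical shift perturbations fitted to a single-site equation for KD.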

Broadly, the Kd is the constant that tells how readily two partners part at equilibrium.

Chain of Peptidyl-prolyl cis-trans isomerase NIMA-interacting 1 (Q13526 whole entry, the tested form may be a part): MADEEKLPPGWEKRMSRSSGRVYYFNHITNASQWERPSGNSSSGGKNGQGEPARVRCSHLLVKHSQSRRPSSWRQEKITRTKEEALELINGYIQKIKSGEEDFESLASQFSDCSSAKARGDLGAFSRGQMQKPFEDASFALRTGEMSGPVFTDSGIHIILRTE

For the compound `NC(=O)[C@@H]1CCCN1C(=O)CCNc1c(O)c(=O)c1=O` [1-[(S)-3-(2-Hydroxy-3,4-dioxo-cyclobut-1-enylamino)-propionyl]-pyrrolidine-2-carboxylic acid amide], the Kd is above 2 mM.
